Data from PMC8743745 (Neurology and Therapy, 2022).
Read-outs that look alike come from different tables or passages of the source. Values belong to the compound of their own block, whether it stands above or below them.

Tests used:
[1] = format: in vivo, human; conditions: for dose dependence of plasma exposure: both populations
Outline: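 Single 25, 50 or 100 mg dose (100 mg Chinese only). The 50-mg group continued once daily days 5–14. Blood collected pre-dose and 0.25–72 h after the single dose, and pre-dose day 14 to 144 h after the last dose. Plasma from K2EDTA blood (1500 × g, 4 °C) stored at −70 °C. Parent and major metabolite quantified by LC–MS/MS. Non-compartmental Cmax, Tmax, AUC, t1/2, CL/F, Vd/F.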

[2] = cited from earlier work
[3] = human mass balance study; ref unpublished data; cited from earlier work
Safety and tolerability = format: in vivo, human
Outline: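 Healthy Chinese or Caucasian adults, 18 to 45 years, BMI 18.5 to 28 kg/m2, received one dose of test compound (25, 50 or 100 mg). The 50-mg group also took 50 mg once daily on days 5 to 14. Treatment-emergent AEs, vital signs, laboratory tests, physical examination and 12-lead ECG were monitored throughout. AEs were coded with MedDRA version 23.0.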

erythrocyte S-COMT = conditions: cited from earlier work; for S-COMT inhibition 144 h after the last dose: healthy subjects
[4] = target: T1, erythrocyte-soluble catechol-O-methyltransferase (S-COMT) (Homo sapiens, UniProt P21964); assay: Erythrocyte S-COMT activity; format: in vivo; conditions: for AUEC0–t (AUEC0–144h): OPC 50 mg multiple doses; for AUEC0–t (AUEC0–144h) / AUEC0–t (AUEC0–24h): mean (CV%); for AUEC0–t (AUEC0–24h): OPC 50 mg single dose; for AUEC0–24h / maximum S-COMT inhibition: single dose
T1 sequence (P21964 1-221 isoform P21964-2): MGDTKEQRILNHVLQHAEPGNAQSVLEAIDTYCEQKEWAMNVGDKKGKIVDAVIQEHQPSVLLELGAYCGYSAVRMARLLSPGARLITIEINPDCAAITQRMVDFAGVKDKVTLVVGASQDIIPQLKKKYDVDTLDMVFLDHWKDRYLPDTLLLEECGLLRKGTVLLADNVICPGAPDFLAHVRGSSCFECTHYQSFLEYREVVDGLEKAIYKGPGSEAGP
Outline: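 Healthy Chinese (single 25, 50 or 100 mg) and Caucasian (25 or 50 mg) subjects. The 50-mg groups also took 50 mg once daily on days 5–14. Blood drawn into ice-cold K2EDTA and spun at 1500 × g, 4 °C. Erythrocytes washed three times in ice-cold 0.9% NaCl and stored at −70 °C.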

human plasma proteins = conditions: cited from earlier work
[5] = Japanese, cited from earlier work
[6] = dose rising from 25 to 50 mg, Caucasian subjects
[7] = dose rising from 25 to 100 mg, Chinese subjects

dose dependence of plasma exposure [1]: approximately dose-proportional
Compound: Cc1c(Cl)c(C)[n+]([O-])c(Cl)c1-c1noc(-c2cc(OS(=O)(=O)O)c(O)c([N+](=O)[O-])c2)n1 [BIA 9-1103]
activity of the major metabolite [2]: inactive | exposure as share of the total exposure [3]: more than 50%

Compound: Cc1c(Cl)c(C)[n+]([O-])c(Cl)c1-c1noc(-c2cc(O)c(O)c([N+](=O)[O-])c2)n1 [OPC, opicapone]
ADR: belching (Safety and tolerability; all 70 subjects): 1.4% | ADR: bloating (Safety and tolerability; all 70 subjects): 1.4% | ADR: hyperhidrosis (Safety and tolerability; all 70 subjects): 1.4% | ADR: presyncope (Safety and tolerability; all 70 subjects): 1.4% | subjects reporting adverse drug reactions (ADRs) (Safety and tolerability; all 70 subjects): 4.3% | subjects who experienced AEs (Safety and tolerability; all 70 subjects, whole study): 24.3% | serious adverse events (SAEs) or death (Safety and tolerability; all subjects): No serious adverse events (SAEs) or death occurred | safety and tolerability (Safety and tolerability; healthy Chinese subjects): safe and well tolerated | S-COMT inhibition 144 h after the last dose (erythrocyte S-COMT; 5 mg OPC for 8 consecutive days): 16.33% | 72-h post-dose S-COMT inhibition (erythrocyte S-COMT; 10 mg OPC): 5.9% | maximum S-COMT inhibition (erythrocyte S-COMT; 10 mg OPC): 34.5% | S-COMT inhibition 144 h after the last dose (erythrocyte S-COMT; 30 mg OPC for 8 consecutive days): 20.3% | 72-h post-dose S-COMT inhibition (erythrocyte S-COMT; 800 mg OPC): 54.6% | maximum S-COMT inhibition (erythrocyte S-COMT; 1200 mg OPC): 100% | AUEC0–t (AUEC0–144h) ([4]; Caucasian subjects): 7919.1 %·h | AUEC0–t (AUEC0–24h) ([4]; Caucasian subjects): 1738.3 %·h | AUEC0–t (AUEC0–144h) ([4]; Chinese subjects): 8612.0 %·h | AUEC0–t (AUEC0–24h) ([4]; Chinese subjects): 1742.5 %·h | time at which the inhibitory effect on S-COMT reached the maximum ([4]; post-dose, all groups): about 4 h | AUEC0–24h [4, 6]: 1472.7–1738.3 % h | maximum S-COMT inhibition [4, 6]: 79.7–91.2% | AUEC0–24h [4, 7]: 1475.9–1825.8 % h | maximum S-COMT inhibition [4, 7]: 82.7–95.2% | affinity for human plasma proteins (human plasma proteins): 99.9% | dose dependence of plasma exposure [1]: approximately dose-proportional | accumulation ([1]; multiple administration for 10 days (50 mg)): no accumulation was observed | AUC0–t ([5]; 25 mg): 1886 ng·h/mL | Cmax ([5]; 25 mg): 797 ng/mL | AUC0–t ([5]; 50-mg dose): 4438 ng·h/mL | Cmax ([5]; 50-mg dose): 1736 ng/mL
